Assay results published in PMC11452492 (Nature Communications, 2024).

Assays:
JNK1 = JNK1 (Homo sapiens, UniProt P45983); assay: in vitro JNK1 PhALC kinase assay; format: biochemical
[1] = system: JNK mediated c-Jun(Ser73) phosphorylation; assay: quantitative western blot p-c-Jun; format: cell-based, human
How it was run: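 SH-SY5Y cells carry a Tet-ON-inducible MKK7–MLK3 kinase-domain chimera and were kept in DMEM F12 + 1% FBS. Cells received 2 or 3 μg/mL doxycycline together with test compound. Lysates were taken after 6 h (2 or 6 h in blots) for quantitative western blot of p-c-Jun(Ser73), with α-tubulin as load control. Normalized signal was fitted to a dose-response function for EC50. Blots are representative of two independent experiments.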

[2] = LC-MS of GSH adduct formation; format: physicochemical; details: 10 mM GSH, electrospray mass spectrometry
How it was run: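 Mass analysis of glutathione adducts by LC-MS with electrospray ionisation. Linear gradient from 10% to 55% eluent B over 12 min, then 95% B, returning to 10% B by 18 min. Flow 0.4 ml/min, column at 40 °C. Source 350 °C, spray voltage 5500 V, declustering potential 80 V. Raw spectra deconvoluted to neutral molecular masses.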

JNK1 WT = JNK1 WT (Homo sapiens, UniProt P45983); assay: SPR kinetic binding, wild-type JNK1 surface
Sequence of JNK1 WT (P45983 1-384 isoform P45983-3): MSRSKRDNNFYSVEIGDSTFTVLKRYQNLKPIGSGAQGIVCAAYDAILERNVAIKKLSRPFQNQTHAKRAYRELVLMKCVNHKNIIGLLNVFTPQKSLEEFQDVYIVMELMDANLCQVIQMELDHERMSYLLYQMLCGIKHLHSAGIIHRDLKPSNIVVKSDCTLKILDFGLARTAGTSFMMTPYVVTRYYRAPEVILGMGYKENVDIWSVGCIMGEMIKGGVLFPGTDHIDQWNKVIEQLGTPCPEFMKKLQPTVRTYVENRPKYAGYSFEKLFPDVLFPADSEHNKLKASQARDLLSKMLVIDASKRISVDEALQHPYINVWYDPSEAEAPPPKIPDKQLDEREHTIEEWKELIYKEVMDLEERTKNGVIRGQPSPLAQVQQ

[3] = system: JNK mediated c-Jun phosphorylation; assay: sorbitol stimulated c-Jun phosphorylation, western blot, HEK293T cells; format: cell-based, human; details: sorbitol 15 min, inhibitor 1 µM added 2 h before
How it was run: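 HEK293T cells seeded at 50,000/well and grown to confluence (~24 h) in DMEM with 10% FBS, then serum-starved 16 h. Inhibitor in 50% DMSO added 2 h before 0.35 M sorbitol for 15 min; final DMSO 0.1%, with a DMSO-only control. Cells chilled on ice, pelleted, washed in cold PBS and lysed in SDS loading buffer. Lysates run on 10% Tris-glycine gels and blotted to nitrocellulose for phospho-JNK and phospho-c-Jun.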

JNK1 C116S mutant = JNK1 C116S mutant (Homo sapiens, UniProt P45983, C116S); format: binding; details: repeat experiment, 100, 300, 1000 nM on JNK C116S surface
Sequence of JNK1 C116S mutant (P45983 1-384 isoform P45983-3 C116S): as the sequence (P45983 1-384 isoform P45983-3) above, with C116S counted along it

[4] = stability in rat blood plasma; format: in vitro ADME; details: up to 120 min
How it was run: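 Test compound from DMSO was added to male Wistar rat blood plasma at 1 or 10 μM final. Samples were taken at 0, 10, 20, 30, 60 and 120 min, quenched with ice-cold acetonitrile, and centrifuged. Parent compound was quantified by LC-MS/MS, and t1/2 was calculated from its decline.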

[5] = system: p38-mediated MK2 phosphorylation; assay: phospho-MK2 western blot in HEK293T MKK6EE cells; format: cell-based, human; details: doxycycline, JNK inhibitors 3 μM
How it was run: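 HEK293T MKK6EE cells allow p38-specific activation through doxycycline-inducible expression of constitutively active MKK6EE. Phospho-MK2 was read by western blot with a fluorescent secondary antibody and infrared imaging. α-Tubulin served as load control, and anti-FLAG monitored transgene expression.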

[6] = metabolic stability in rat primary hepatocytes; format: in vitro ADME
How it was run: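 Hepatocytes were isolated from male Wistar rats by collagenase perfusion. Test compound from DMSO was added to 1 or 10 μM final (0.1% DMSO) in William's E:Ham's F12 (1:1) medium. Samples were taken at 0–240 min, quenched with ice-cold acetonitrile, and parent compound was quantified by LC-MS/MS. A cell-free medium control was included. Clint came from parent loss; ClH and extraction ratio were predicted from Clint, with cut-offs of 0.3 and 0.7.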

Sequence of JNK1 (P45983 1-384 isoform P45983-3): as the sequence (P45983 1-384 isoform P45983-3) above

SMILES | IC50 (JNK1) | Western blot p-c-Jun(Ser73) EC50/IC50 ([1]; SH-SY5Y MKK7 ACT cells, 6 h DOX stimulation) | effect on c-Jun(Ser73) phosphorylation ([1]; SH-SY5Y MKK7 ACT, 2 or 6 h DOX, inhibitor 50 nM or 1 µM) | GSH adduct formation [2] | k3, new experiment calculated with the newly determined k1, k2 (JNK1 WT; 1, 3, 15 nM on JNK WT surface) | k3, parallel measurement (JNK1 WT; new experiment (for CA-IN-8: a, 15, 40, 70 nM) on JNK WT surface) | effect on c-Jun phosphorylation [3] | k1, parallel measurement (JNK1 C116S mutant) | k2, parallel measurement (JNK1 C116S mutant) | half-life / stability in plasma [4] | effect on p38-mediated MK2 phosphorylation [5] | hepatic extraction (class) ([6]; cut-off 0.3 low/intermediate, 0.7 intermediate/high) | in vivo hepatic clearance (ClH), predicted ([6]; predicted from Clint measured in rat primary hepatocyte cultures)
CC(=O)Nc1cccc(C(=O)Nc2ccc(Nc3nccc(-c4cccnc4)n3)c(C)c2)c1 [IN-8a] | 5.33 ± 0.232 µM | – | – | – | – | – | – | – | – | – | – | – | –
Cc1cc(NC(=O)c2cccc(NC(=O)/C=C/CN(C)C)c2)ccc1Nc1nccc(-c2cccnc2)n1 [JNK-IN-8] | – | ~ 0.7 μM | can block c-Jun phosphorylation | irreversible covalent adduct formation with GSH | 0.03454 s⁻¹ | 0.03181 s⁻¹ | efficiently blocked JNK mediated c-Jun phosphorylation | 1492000 M⁻¹ s⁻¹ | 0.1676 s⁻¹ | stable | do not affect | low | 10.1 mL/min/kg
